Experimental data published in ChEMBL document CHEMBL5661979, “Pharmacological inhibition of BMK1 suppresses tumor growth through promyelocytic leukemia protein” (Cancer Cell, 2010).
pIC50: −log10 of the molar value.

Columns and labels:
[1] = target: Serine/threonine-protein kinase ATR (Homo sapiens, UniProt Q13535); assay: Inhibition of ATR in human HeLa cells lysate pre incubated for 15 mins followed by ATP acyl phosphate probe addition and measured after 10 mins by LC-MS/MS analysis; assay type: subcellular
Method in brief: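 KiNativ-type profiling in HeLa lysate (5 mg/mL total protein). Lysate preincubated 15 min with inhibitor at 50, 10, 2, 0.8 or 0 μM, then ATP or ADP acylphosphate probe added (5 μM final) for 10 min. Reaction stopped with urea and analysed by targeted MS, using up to four fragment ions per kinase peptide-probe conjugate. % inhibition calculated against untreated lysate. Duplicate reactions.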

[2] = target: Cyclin-dependent kinase 9 (Homo sapiens, UniProt P50750); assay: Inhibition of CDK9 in human HeLa cells lysate pre incubated for 15 mins followed by ATP acyl phosphate probe addition and measured after 10 mins by LC-MS/MS analysis; assay type: subcellular
Method in brief: (§1)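 KiNativ profiling in HeLa lysate (5 mg/mL total protein). Lysate incubated 15 min with inhibitor at 50, 10, 2, 0.8 or 0 μM. ATP or ADP acylphosphate probe then added (5 μM final) and reacted 10 min. Reaction stopped with urea and analysed by targeted MS, using up to four fragment ions per kinase peptide-probe conjugate. % inhibition taken against untreated lysate. Run in duplicate.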

Ephrin type-B receptor 4 = Ephrin type-B receptor 4 (Homo sapiens, UniProt P54760); assay: Inhibition of EphB4 in human HeLa cells lysate pre incubated for 15 mins followed by ATP acyl phosphate probe addition and measured after 10 mins by LC-MS/MS analysis; assay type: subcellular
[3] = target: Mitogen-activated protein kinase kinase kinase 11 (Homo sapiens, UniProt Q16584); assay: Inhibition of MLK3 in human HeLa cells lysate pre incubated for 15 mins followed by ATP acyl phosphate probe addition and measured after 10 mins by LC-MS/MS analysis; assay type: subcellular
[4] = target: Serine/threonine-protein kinase Nek7 (Homo sapiens, UniProt Q8TDX7); assay: Inhibition of NEK7 in human HeLa cells lysate pre incubated for 15 mins followed by ATP acyl phosphate probe addition and measured after 10 mins by LC-MS/MS analysis; assay type: subcellular
PKC alpha and beta-2 = PKC alpha and beta-2 (Homo sapiens, UniProt P17252+P05771); assay: Inhibition of PKCalpha/beta in human HeLa cells lysate pre incubated for 15 mins followed by ATP acyl phosphate probe addition and measured after 10 mins by LC-MS/MS analysis; assay type: subcellular
[5] = target: STE20-like serine/threonine-protein kinase (Homo sapiens, UniProt Q9H2G2); assay: Inhibition of SLK in human HeLa cells lysate pre incubated for 15 mins followed by ATP acyl phosphate probe addition and measured after 10 mins by LC-MS/MS analysis; assay type: subcellular
[6] = target: Ribosomal protein S6 kinase alpha-3 (Homo sapiens, UniProt P51812); assay: Inhibition of RSK2 domain 2 K2 site in human HeLa cells lysate pre incubated for 15 mins followed by ADP acyl phosphate probe addition and measured after 10 mins by LC-MS/MS analysis; assay type: subcellular
[7] = target: Serine/threonine-protein kinase D2 (Homo sapiens, UniProt Q9BZL6); assay: Inhibition of PKD2 in human HeLa cells lysate pre incubated for 15 mins followed by ADP acyl phosphate probe addition and measured after 10 mins by LC-MS/MS analysis; assay type: subcellular
[8] = target: Serine/threonine-protein kinase tousled-like 2 (Homo sapiens, UniProt Q86UE8); assay: Inhibition of TLK2 in human HeLa cells lysate at 50 uM pre incubated for 15 mins followed by ADP acyl phosphate probe addition and measured after 10 mins by LC-MS/MS analysis relative to control; assay type: subcellular; conditions: time 25.0 min
[9] = Inhibition of CDK5/PRKX/PRKY in human HeLa cells lysate at 50 uM pre incubated for 15 mins followed by ADP acyl phosphate probe addition and measured after 10 mins by LC-MS/MS analysis relative to control; conditions: 25 min, condition cancer; method in brief: as §1
Activated CDC42 kinase 1 = Activated CDC42 kinase 1 (Homo sapiens, UniProt Q07912); assay: Inhibition of ACK1 in human HeLa cells lysate at 10 uM pre incubated for 15 mins followed by ADP acyl phosphate probe addition and measured after 10 mins by LC-MS/MS analysis relative to control; assay type: subcellular; conditions: time 25.0 min
Method in brief: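 HeLa cell lysates (5 mg/mL total protein) were preincubated with inhibitor at 0, 0.8, 2, 10 or 50 μM for 15 min. ATP or ADP acylphosphate probe was then added (5 μM final) for 10 min, and reactions were stopped with urea. Up to four fragment ions per kinase probe-peptide were quantified by targeted MS. % inhibition was taken relative to untreated lysate. Run in duplicate.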

[10] = Inhibition of PRKX/PRKY in human HeLa cells lysate at 2 uM pre incubated for 15 mins followed by ADP acyl phosphate probe addition and measured after 10 mins by LC-MS/MS analysis relative to control; conditions: 25 min, condition cancer
[11] = target: Glycogen synthase kinase-3 beta (Homo sapiens, UniProt P49841); assay: Inhibition of GSK3B isoform 2 in human HeLa cells lysate at 50 uM pre incubated for 15 mins followed by ATP acyl phosphate probe addition and measured after 10 mins by LC-MS/MS analysis relative to control; assay type: subcellular; conditions: time 25.0 min
[12] = target: Phosphatidylinositol 4-kinase alpha (Homo sapiens, UniProt P42356); assay: Inhibition of PIK4CA in human HeLa cells lysate at 10 uM pre incubated for 15 mins followed by ATP acyl phosphate probe addition and measured after 10 mins by LC-MS/MS analysis relative to control; assay type: subcellular; conditions: time 25.0 min
[13] = target: Cyclin-dependent kinase 7 (Homo sapiens, UniProt P50613); assay: Inhibition of CDK7 in human HeLa cells lysate at 2 uM pre incubated for 15 mins followed by ATP acyl phosphate probe addition and measured after 10 mins by LC-MS/MS analysis relative to control; assay type: subcellular; conditions: time 25.0 min; method in brief: as §1
[14] = target: T1, Dual specificity mitogen-activated protein kinase kinase 3 (Homo sapiens) (UniProt P46734); assay: Inhibition of MAP2K3 in human HeLa cells lysate at 2 uM pre incubated for 15 mins followed by ATP acyl phosphate probe addition and measured after 10 mins by LC-MS/MS analysis relative to control; assay type: subcellular; conditions: time 25.0 min
T1 sequence (whole entry): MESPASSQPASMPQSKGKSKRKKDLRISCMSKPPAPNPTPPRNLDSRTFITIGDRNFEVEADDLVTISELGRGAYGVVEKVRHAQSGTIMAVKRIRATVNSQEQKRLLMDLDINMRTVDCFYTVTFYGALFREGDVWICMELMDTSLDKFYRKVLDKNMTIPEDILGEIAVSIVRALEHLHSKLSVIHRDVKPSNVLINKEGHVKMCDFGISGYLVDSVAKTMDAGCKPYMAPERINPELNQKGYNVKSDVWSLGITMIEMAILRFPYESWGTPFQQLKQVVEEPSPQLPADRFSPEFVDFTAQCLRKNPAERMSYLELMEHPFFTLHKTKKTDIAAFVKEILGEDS

[15] = Plasma concentration in Sprague-Dawley rat at 2 mg/kg, po measured after 8 hrs by LC-MS/MS analysis; assay type: ADME, organism-based

Chain of Cyclin-dependent kinase 7 (P50613 whole entry): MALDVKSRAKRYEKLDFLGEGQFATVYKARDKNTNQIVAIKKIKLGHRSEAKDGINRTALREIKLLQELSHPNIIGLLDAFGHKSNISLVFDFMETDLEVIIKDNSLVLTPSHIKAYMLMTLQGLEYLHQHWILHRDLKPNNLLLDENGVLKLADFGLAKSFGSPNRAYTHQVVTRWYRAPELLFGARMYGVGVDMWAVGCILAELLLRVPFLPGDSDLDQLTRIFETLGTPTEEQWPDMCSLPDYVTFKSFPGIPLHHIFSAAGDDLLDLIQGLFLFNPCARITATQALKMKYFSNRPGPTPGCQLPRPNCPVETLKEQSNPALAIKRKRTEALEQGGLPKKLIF
Chain of Serine/threonine-protein kinase D2 (Q9BZL6 whole entry): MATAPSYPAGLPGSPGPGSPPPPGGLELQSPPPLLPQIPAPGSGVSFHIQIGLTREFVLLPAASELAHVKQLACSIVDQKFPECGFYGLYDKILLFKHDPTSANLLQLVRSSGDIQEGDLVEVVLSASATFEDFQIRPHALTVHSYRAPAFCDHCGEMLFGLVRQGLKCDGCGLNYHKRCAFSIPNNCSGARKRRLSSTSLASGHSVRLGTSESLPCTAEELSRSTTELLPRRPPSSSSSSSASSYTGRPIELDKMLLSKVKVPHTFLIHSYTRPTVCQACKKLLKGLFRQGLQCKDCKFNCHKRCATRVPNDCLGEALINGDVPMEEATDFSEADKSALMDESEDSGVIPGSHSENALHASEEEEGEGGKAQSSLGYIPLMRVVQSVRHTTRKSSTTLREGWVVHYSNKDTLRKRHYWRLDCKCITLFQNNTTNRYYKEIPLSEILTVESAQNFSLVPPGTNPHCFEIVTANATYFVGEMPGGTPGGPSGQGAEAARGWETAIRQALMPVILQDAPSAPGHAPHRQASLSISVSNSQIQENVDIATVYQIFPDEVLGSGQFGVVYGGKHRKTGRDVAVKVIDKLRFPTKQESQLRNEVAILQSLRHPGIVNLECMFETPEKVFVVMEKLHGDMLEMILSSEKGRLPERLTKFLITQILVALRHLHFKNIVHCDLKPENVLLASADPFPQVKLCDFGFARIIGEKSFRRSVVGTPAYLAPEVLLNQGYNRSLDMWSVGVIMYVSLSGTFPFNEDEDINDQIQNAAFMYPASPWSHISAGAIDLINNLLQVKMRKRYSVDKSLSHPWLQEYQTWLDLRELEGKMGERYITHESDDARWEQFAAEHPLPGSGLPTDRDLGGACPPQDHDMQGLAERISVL
Chain of Mitogen-activated protein kinase kinase kinase 11 (Q16584 whole entry): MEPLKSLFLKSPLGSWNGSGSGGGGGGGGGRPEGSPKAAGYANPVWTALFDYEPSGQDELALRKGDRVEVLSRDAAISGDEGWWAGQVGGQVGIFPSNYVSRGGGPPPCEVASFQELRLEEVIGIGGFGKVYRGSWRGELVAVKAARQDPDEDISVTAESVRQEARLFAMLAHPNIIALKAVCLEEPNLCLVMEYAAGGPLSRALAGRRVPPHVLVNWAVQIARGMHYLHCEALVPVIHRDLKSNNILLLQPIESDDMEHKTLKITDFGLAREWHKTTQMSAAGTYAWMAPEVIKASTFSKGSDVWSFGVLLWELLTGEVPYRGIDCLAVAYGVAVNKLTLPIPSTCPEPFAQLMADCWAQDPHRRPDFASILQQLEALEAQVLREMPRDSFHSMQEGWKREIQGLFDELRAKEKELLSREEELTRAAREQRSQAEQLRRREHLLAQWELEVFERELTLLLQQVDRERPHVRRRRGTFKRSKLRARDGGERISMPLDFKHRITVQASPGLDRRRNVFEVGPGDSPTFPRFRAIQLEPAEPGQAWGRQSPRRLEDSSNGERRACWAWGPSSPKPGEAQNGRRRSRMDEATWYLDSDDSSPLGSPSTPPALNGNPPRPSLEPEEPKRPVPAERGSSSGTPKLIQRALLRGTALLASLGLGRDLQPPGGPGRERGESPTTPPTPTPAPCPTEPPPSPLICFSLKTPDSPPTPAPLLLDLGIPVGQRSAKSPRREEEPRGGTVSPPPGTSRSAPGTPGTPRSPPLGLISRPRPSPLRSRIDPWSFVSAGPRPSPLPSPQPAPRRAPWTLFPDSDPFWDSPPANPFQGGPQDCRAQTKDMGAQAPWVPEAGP
Chain of Activated CDC42 kinase 1 (Q07912 whole entry, looked up, the tested form may be a part): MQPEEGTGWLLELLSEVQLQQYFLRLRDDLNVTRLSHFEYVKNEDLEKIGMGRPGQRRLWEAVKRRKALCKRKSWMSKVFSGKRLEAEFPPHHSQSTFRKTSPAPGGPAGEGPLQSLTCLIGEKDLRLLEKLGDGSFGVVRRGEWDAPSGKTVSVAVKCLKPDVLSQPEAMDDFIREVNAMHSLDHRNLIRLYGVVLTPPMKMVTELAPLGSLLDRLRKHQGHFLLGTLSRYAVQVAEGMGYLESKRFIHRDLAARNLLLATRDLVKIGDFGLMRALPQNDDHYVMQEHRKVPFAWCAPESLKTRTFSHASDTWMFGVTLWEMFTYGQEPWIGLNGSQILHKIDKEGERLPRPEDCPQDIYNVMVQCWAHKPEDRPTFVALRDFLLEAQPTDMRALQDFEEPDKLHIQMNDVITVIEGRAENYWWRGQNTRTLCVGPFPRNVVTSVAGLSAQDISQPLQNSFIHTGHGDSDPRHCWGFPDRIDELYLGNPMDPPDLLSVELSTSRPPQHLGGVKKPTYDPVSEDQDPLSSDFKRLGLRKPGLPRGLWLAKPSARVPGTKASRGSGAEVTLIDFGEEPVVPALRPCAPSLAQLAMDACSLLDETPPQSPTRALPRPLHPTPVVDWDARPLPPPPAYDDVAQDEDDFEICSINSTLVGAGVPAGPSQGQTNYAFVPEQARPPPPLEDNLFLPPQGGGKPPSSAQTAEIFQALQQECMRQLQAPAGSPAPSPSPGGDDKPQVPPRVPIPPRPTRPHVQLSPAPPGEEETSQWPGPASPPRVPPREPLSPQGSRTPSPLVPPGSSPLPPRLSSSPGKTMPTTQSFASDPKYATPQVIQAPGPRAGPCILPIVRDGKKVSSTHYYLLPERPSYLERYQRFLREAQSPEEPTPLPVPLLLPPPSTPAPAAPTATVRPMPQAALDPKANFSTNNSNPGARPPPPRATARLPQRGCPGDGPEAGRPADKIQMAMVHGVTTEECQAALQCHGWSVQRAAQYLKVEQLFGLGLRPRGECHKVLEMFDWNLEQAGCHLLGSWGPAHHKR
Chain of Serine/threonine-protein kinase Nek7 (Q8TDX7 whole entry): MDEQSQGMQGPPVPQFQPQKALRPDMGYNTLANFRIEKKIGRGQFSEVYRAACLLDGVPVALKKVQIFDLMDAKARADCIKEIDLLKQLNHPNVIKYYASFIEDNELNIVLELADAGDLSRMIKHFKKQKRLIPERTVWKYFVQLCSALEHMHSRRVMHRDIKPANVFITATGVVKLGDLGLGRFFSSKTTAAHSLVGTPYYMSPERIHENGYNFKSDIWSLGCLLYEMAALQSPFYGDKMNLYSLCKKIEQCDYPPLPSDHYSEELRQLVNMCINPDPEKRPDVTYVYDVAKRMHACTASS
Chain of Glycogen synthase kinase-3 beta (P49841 whole entry, looked up, canonical isoform): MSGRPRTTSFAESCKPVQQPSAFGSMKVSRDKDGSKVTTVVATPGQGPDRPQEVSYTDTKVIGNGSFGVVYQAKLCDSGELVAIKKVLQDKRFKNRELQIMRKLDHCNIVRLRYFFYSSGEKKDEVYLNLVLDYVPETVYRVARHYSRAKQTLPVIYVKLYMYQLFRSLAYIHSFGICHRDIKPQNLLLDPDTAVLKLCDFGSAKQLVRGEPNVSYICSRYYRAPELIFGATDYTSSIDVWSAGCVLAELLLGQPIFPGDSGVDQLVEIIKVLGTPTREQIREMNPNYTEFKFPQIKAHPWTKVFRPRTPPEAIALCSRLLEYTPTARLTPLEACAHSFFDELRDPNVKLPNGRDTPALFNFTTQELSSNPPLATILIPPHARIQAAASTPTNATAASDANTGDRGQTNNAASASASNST
Chain of Ephrin type-B receptor 4 (P54760 whole entry): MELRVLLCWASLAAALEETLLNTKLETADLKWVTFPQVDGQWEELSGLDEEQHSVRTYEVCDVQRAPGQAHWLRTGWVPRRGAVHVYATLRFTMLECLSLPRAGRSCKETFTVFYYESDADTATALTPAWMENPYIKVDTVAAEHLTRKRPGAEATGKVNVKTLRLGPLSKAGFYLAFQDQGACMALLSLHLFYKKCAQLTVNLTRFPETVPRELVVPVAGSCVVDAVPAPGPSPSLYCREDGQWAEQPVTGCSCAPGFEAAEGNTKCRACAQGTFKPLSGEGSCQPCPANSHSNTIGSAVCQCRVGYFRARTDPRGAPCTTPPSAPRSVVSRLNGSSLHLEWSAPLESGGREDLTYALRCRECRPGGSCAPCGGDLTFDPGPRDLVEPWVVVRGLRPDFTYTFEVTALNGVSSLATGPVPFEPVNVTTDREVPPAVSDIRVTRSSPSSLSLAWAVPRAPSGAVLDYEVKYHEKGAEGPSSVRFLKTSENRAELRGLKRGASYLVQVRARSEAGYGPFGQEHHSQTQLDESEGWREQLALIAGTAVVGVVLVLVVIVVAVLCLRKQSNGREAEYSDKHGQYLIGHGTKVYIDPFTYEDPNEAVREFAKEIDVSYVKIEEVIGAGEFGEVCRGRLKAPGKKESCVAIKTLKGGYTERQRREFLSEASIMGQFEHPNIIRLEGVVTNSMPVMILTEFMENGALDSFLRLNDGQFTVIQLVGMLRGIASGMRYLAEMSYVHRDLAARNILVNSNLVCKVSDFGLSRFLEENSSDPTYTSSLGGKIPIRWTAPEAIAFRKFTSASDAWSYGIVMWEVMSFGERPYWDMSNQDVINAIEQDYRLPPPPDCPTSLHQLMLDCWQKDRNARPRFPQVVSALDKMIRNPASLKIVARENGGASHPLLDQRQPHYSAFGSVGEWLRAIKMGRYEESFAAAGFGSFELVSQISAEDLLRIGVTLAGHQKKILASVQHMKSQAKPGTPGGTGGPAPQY

CCOc1cc(N2CCC(O)CC2)ccc1Nc1ncc2c(n1)N(C)c1ccccc1C(=O)N2C
pIC50 [1]: < 4.30 | pIC50 [2]: < 4.30 | pIC50 (Ephrin type-B receptor 4): < 4.30 | pIC50 [3]: < 4.30 | pIC50 [4]: < 4.30 | IC50 (PKC alpha and beta-2): > 50 µM | pIC50 [5]: < 4.30 | pIC50 [6]: 4.33 | pIC50 [7]: < 4.30 | inhibition [8]: -2.4% | inhibition at 50 µM [9]: -10% | inhibition (Activated CDC42 kinase 1): 37% | inhibition at 2 µM [10]: 25.5% | inhibition [11]: 22.3% | inhibition [12]: 7.7% | inhibition [13]: -7.9% | inhibition [14]: 13.5% | concentration at 8 h [15]: 34 nM
